Structures are written as SMILES.

The data set has as its system Liver microsome. Kind of data set: Retention time in Sprague-Dawley rat liver microsomes treated with 100 uM cinobufagin at 37 degC after 30 mins by UFLC-DAD-ESI-MS analysis. The class given is ADME. The following applies: 0.5 h. The procedure, abridged:
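Male Sprague-Dawley rat microsomes (0.3 mg/ml) were incubated with CB (100 µM) at 37°C for 30 min, with and without NADPH-generating system. Separation was on an ODS column at 40°C using an acetonitrile/0.5% formic acid water gradient at 0.4 ml/min, with DAD detection at 294 nm plus ESI-MS.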
(In general: Liver microsomes are a subcellular fraction often used to study metabolism.)
Consider `CC(=O)O[C@H]1[C@H]2O[C@]23[C@@H]2CC[C@@H]4C[C@H](O)CC[C@]4(C)[C@H]2CC[C@]3(C)[C@H]1c1ccc(=O)oc1`, for which the Retention_time is given as 10.59 min. In turn, `C[C@]12CC[C@@H](O)C[C@H]1CC[C@@H]1[C@@H]2CC[C@]2(C)[C@@H](c3ccc(=O)oc3)[C@@H](O)[C@H]3O[C@]132` came in with a Retention_time of 8.32 min. As for `C[C@]12CC[C@H](O)C[C@H]1CC[C@@H]1[C@@H]2CC[C@]2(C)[C@@H](c3ccc(=O)oc3)[C@@H](O)[C@H]3O[C@]132` [DESACETYLCINOBUFAGIN], the figure is 6.95 min.

Source of the values: ChEMBL document CHEMBL3526081 (Drug Metab Dispos, 2011).
